Results published in ChEMBL document CHEMBL3414503, “Distinct novel quinazolinone exhibits selective inhibition in MGC-803 cancer cells by dictating mutant p53 function” (Eur J Med Chem, 2015).
Active and inactive are the calls of the source. The rule behind the calls is not given here.

Columns and labels:
[1] = tested on: MGC-803; experiment: Cytotoxicity against human MGC803 cells assessed as cell viability after 48 hrs by MTT assay; format: functional, cell-based; conditions: MGC-803, 48 h
Summary of the method: (§1)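 Cells were trypsinized, seeded in 96-well plates at 2 × 10³ cells/well and grown for 24 h. Medium was then replaced with compound solutions (in DMSO, range from 0.1) for 48 h, and viability was read by MTT. Cancer lines were grown in RPMI 1640 + 10% FCS. IC50 from 3 independent experiments, each in triplicate.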

[2] = tested on: MGC-803; experiment: Cell cycle arrest in human MGC803 cells assessed as accumulation at S phase at 1 uM after 48 hrs by propidium iodide staining-based FACS analysis relative to control; format: functional
[3] = tested on: MGC-803; experiment: Cell cycle arrest in human MGC803 cells assessed as accumulation at G0/G1 phase at 1 uM after 48 hrs by propidium iodide staining-based FACS analysis relative to control; format: functional
[4] = tested on: Cellular tumor antigen p53 (Homo sapiens), P04637 [UNDEFINED MUTATION]; experiment: Inhibition of P53 mutant in human MGC803 cells assessed as upregulation of Bim expression at 1 to 10 uM after 24 hrs by Western blot analysis; format: cell-based; conditions: MGC-803
[5] = tested on: Cellular tumor antigen p53 (Homo sapiens), P04637 [UNDEFINED MUTATION]; experiment: Inhibition of P53 mutant in human MGC803 cells assessed as upregulation of cdk2 activity at 1 to 10 uM after 24 hrs by Western blot analysis; conditions: MGC-803
[6] = tested on: MGC-803; experiment: Cell cycle arrest in human MGC803 cells assessed as accumulation at S phase at 10 uM after 48 hrs by propidium iodide staining-based FACS analysis relative to control; format: functional
[7] = tested on: Cellular tumor antigen p53 (Homo sapiens), P04637 [UNDEFINED MUTATION]; experiment: Inhibition of P53 mutant in human MGC803 cells assessed as decrease in p21 expression at 1 to 10 uM after 24 hrs by Western blot analysis; format: cell-based; conditions: MGC-803
Summary of the method: (§2)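 MGC-803 cells, 3 × 10⁵ per well of a 6-well plate, exposed to compound for 24 h. Cells were washed in ice-cold PBS and lysed in sample buffer, then run on SDS-PAGE and transferred to nitrocellulose. Blots were probed with primary antibodies and […] anti-rabbit IgG and developed by ECL.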

[8] = tested on: Cellular tumor antigen p53 (Homo sapiens), P04637 [UNDEFINED MUTATION]; experiment: Inhibition of P53 mutant in human MGC803 cells assessed as change in BAX expression at 1 to 10 uM after 24 hrs by Western blot analysis; format: cell-based; conditions: MGC-803
[9] = tested on: MGC-803; experiment: Cell cycle arrest in human MGC803 cells assessed as accumulation at G2/M phase at 1 uM after 48 hrs by propidium iodide staining-based FACS analysis relative to control; format: functional
[10] = tested on: HepG2; experiment: Cytotoxicity against human HepG2 cells assessed as cell viability after 48 hrs by MTT assay; format: functional, cell-based; conditions: HepG2, 48 h; summary of the method: as §1
[11] = tested on: MGC-803; experiment: Cell cycle arrest in human MGC803 cells assessed as accumulation at sub G1 phase at 10 uM after 48 hrs by propidium iodide staining-based FACS analysis relative to control; format: functional
[12] = tested on: MGC-803; experiment: Cell cycle arrest in human MGC803 cells assessed as accumulation at G0/G1 phase at 10 uM after 48 hrs by propidium iodide staining-based FACS analysis relative to control; format: functional
[13] = tested on: NCI-H460; experiment: Cytotoxicity against human NCI-H460 cells assessed as cell viability after 48 hrs by MTT assay; format: functional, cell-based; conditions: NCI-H460, 48 h; summary of the method: as §1
[14] = tested on: MGC-803; experiment: Induction of apoptosis in human MGC803 cells assessed as chromatin condensation at 1 to 10 uM after 48 hrs by Hoechst 33258 staining-based fluorescence confocal microscopic analysis; format: functional, cell-based
Summary of the method: (§3)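 MGC-803 cells grown on glass slides and treated 48 h. They were then washed in PBS, fixed in 4% paraformaldehyde and permeabilized with 1% Triton X-100. After four washes, Hoechst 33258 ([…] final) was added in the last wash to stain nuclei.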

[15] = Cytotoxicity against human WI38 cells expressing wild type p53 assessed as cell viability at 1 to 10 uM after 48 hrs by MTT assay; format: cell-based; conditions: wi-38, 48 h
Summary of the method: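 WI-38 normal lung fibroblasts, grown in DMEM + 10% FCS, seeded at 2 × 10³ cells/well in 96-well plates for 24 h. Then exposed to compound (in DMSO) for 48 h, with viability by MTT.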

[16] = tested on: MGC-803; experiment: Cytotoxicity against human MGC803 cells assessed as cell size at 1 uM after 48 hrs by FACS analysis relative to control; format: functional
Summary of the method: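 Cells treated 48 h with DMSO or compound at […] as printed. Forward scatter (mean FSC-H) measured by FACS and given relative to control cells.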

[17] = tested on: Cellular tumor antigen p53 (Homo sapiens), P04637 [UNDEFINED MUTATION]; experiment: Inhibition of P53 mutant acetylation at k373 in human MGC803 cells at 1 to 10 uM after 24 hrs by Western blot analysis; format: cell-based; conditions: MGC-803; summary of the method: as §2
[18] = tested on: Cellular tumor antigen p53 (Homo sapiens), P04637 [UNDEFINED MUTATION]; experiment: Inhibition of P53 mutant in human MGC803 cells assessed as downregulation of Bcl-2 expression at 1 to 10 uM after 24 hrs by Western blot analysis; format: cell-based; conditions: MGC-803
[19] = tested on: MGC-803; experiment: Induction of apoptosis in human MGC803 cells assessed as chromatin fragmentation at 1 to 10 uM after 48 hrs by Hoechst 33258 staining-based fluorescence confocal microscopic analysis; format: functional, cell-based; summary of the method: as §3
[20] = tested on: Cellular tumor antigen p53 (Homo sapiens), P04637 [UNDEFINED MUTATION]; experiment: Inhibition of P53 mutant phosphorylation at s392 in human MGC803 cells at 1 to 10 uM after 24 hrs by Western blot analysis; format: cell-based; conditions: MGC-803; summary of the method: as §2
[21] = tested on: MGC-803; experiment: Cell cycle arrest in human MGC803 cells assessed as accumulation at sub G1 phase at 1 uM after 48 hrs by propidium iodide staining-based FACS analysis relative to control; format: functional
[22] = tested on: A-375; experiment: Cytotoxicity against human A375 cells assessed as cell viability after 48 hrs by MTT assay; format: functional, cell-based; conditions: A-375, 48 h; summary of the method: as §1
[23] = tested on: MGC-803; experiment: Cell cycle arrest in human MGC803 cells assessed as accumulation at G2/M phase at 10 uM after 48 hrs by propidium iodide staining-based FACS analysis relative to control; format: functional
[24] = tested on: MGC-803; experiment: Induction of apoptosis in human MGC803 cells assessed as caspase-3 activation at 5 uM after 24 hrs by FITC-DEVD-FMK probe-based flow cytometric analysis (reference value: 1.8%); format: functional
Summary of the method: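 Treated and control MGC-803 cells (5 µM, 24 h) harvested at 1 × 10⁶ cells/mL in RPMI 1640 + 10% FCS. Incubated with FITC-DEVD-FMK for 1 h at 37 °C, 5% CO₂, then analysed by flow cytometry with 488 nm excitation. Given as percent change versus untreated control.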

[25] = tested on: Cellular tumor antigen p53 (Homo sapiens), P04637 [UNDEFINED MUTATION]; experiment: Inhibition of P53 mutant in human MGC803 cells assessed as AIF release from mitochondria and translocation to nucleus at 1 to 10 uM after 48 hrs by immunostaining assay; format: cell-based; conditions: MGC-803
Summary of the method: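 MGC-803 cells on slides, 48 h after treatment, were washed in PBS and fixed in 4% paraformaldehyde. They were immunostained for AIF with primary antibody and a Cy3-conjugated secondary.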

Chain of Cellular tumor antigen p53 (Homo sapiens), P04637 [UNDEFINED MUTATION] (P04637 whole entry, looked up, change not shown, the tested form may be a part): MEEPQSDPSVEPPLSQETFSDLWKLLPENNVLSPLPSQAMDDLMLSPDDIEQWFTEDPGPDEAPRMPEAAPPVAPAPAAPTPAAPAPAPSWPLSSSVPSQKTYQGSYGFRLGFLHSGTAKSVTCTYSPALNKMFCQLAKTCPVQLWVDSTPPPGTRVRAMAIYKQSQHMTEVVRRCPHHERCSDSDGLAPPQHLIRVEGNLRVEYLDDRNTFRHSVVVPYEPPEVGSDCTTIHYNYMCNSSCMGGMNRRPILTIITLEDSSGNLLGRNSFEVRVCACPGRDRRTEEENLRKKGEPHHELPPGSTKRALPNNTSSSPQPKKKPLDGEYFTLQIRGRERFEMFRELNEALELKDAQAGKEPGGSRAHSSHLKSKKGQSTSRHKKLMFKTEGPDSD

COc1cc2nc(/C=C/c3ccc(Cl)cc3)n(CCCN(C)C)c(=O)c2cc1OC
IC50 [1]: 3.18 µM | Activity [2]: 29.22% | Activity [3]: 51.79% | inhibition [4]: Active | inhibition [5]: Active | Activity [6]: 29.93% | inhibition [7]: Active | inhibition [8]: inactive | Activity [9]: 14.1% | IC50 [10]: 6.96 µM | Activity [11]: 30.4% | Activity [12]: 19.42% | IC50 [13]: 7.15 µM | Activity [14]: Active | Activity [15]: Non-toxic | Activity [16]: 59.4% | inhibition [17]: Active | inhibition [18]: Active | Activity [19]: Active | inhibition [20]: Active | Activity [21]: 4.89% | IC50 [22]: > 20 µM | Activity [23]: 20.25% | Activity [24]: 3.5% | inhibition [25]: Active
